Two molecules from ChEMBL document CHEMBL1136055, “3-Heteroaryl-2-pyridones: benzodiazepine site ligands with functional delectivity for alpha 2/alpha 3-subtypes of human GABA(A) receptor-ion channels” (J Med Chem, 2002) can be followed below.

For experiment [1], the target named is GABA-A receptor; alpha-1/beta-3/gamma-2 (Homo sapiens) (UniProt P14867+P18507+P28472). The experiment is described as follows: Modulatory effect on coapplication with GABA at human Gamma-aminobutyric acid A receptor alpha-1-beta-3-gamma-2 in Xenopus oocyte. In outline:
(§1)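 Two-electrode voltage clamp of Xenopus oocytes transiently expressing human α1, α2 or α3 β3γ2S receptors. Test compound is co-applied with GABA at its EC20 (GABA range 4-30 µM). Result is the % change in GABA current, mean (SEM), n = 3-7, at the stated test compound concentration (µM).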

Experiment [2] addresses GABA-A receptor; alpha-2/beta-3/gamma-2 (Homo sapiens) (UniProt P18507+P28472+P47869). The experiment is described as follows: Modulatory effect on coapplication with GABA at human Gamma-aminobutyric acid A receptor alpha-2-beta-3-gamma-2 expressed inXenopus oocytes. The note with it: Oocyte. The format is cell-based. In outline: as §1
For experiment [3], the target named is T1, GABA-A receptor; alpha-1/beta-3/gamma-2 (Homo sapiens, UniProt P14867+P18507+P28472).
T1 sequence (P14867 whole entry): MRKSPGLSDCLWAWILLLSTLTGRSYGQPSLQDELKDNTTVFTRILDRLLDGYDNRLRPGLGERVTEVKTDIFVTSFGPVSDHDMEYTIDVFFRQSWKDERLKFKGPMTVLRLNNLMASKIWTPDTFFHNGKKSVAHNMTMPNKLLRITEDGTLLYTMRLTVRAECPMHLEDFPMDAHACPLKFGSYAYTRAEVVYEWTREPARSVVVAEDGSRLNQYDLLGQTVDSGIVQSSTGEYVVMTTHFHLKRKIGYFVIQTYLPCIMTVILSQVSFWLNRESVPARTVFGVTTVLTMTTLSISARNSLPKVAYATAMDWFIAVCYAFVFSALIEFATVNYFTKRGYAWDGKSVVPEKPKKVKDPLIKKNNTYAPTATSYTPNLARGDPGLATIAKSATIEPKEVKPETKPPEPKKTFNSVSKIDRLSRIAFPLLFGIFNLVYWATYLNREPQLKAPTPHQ
T1 sequence (P18507 whole entry): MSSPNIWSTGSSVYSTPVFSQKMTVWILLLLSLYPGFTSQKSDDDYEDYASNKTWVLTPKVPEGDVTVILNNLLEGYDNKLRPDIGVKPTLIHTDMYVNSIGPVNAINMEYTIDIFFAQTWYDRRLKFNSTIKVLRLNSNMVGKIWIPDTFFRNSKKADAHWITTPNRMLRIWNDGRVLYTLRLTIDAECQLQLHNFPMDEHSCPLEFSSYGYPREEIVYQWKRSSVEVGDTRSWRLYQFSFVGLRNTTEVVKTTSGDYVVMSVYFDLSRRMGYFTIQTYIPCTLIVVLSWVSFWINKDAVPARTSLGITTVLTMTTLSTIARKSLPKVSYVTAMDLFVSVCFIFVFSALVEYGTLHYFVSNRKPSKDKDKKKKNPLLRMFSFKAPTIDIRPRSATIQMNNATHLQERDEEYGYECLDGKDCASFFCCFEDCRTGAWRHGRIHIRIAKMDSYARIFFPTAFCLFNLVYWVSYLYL
T1 sequence (P28472 whole entry): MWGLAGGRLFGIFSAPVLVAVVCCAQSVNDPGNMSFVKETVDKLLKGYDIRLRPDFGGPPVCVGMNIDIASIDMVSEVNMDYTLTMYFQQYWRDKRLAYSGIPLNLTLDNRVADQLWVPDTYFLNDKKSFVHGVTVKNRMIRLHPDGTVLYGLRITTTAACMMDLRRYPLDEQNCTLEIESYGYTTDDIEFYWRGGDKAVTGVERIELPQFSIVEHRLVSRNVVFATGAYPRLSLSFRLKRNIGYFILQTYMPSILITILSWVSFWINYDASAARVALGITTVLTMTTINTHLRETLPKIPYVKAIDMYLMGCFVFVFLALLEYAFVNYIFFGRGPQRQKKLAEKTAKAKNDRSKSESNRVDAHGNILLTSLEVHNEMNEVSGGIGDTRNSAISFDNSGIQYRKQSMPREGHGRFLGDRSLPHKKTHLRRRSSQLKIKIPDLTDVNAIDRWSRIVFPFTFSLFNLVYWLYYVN
The experiment can be described thus: Inhibition of [3H]Ro-151788 binding to human GABA A receptor (alpha-1-beta-3-gamma-2) stably expressed in L(tk-) cells. The format is cell-based.

Experiment [4] deals with GABA-A receptor; alpha-3/beta-3/gamma-2 (Homo sapiens) (UniProt P18507+P28472+P34903). The experiment can be described thus: Modulatory effect on coapplication with GABA at human Gamma-aminobutyric acid A receptor alpha-3-beta-3-gamma-2 in Xenopus oocytes. The experiment is classed as cell-based. The note with it: Oocyte. In outline:
as §1

In experiment [5] the target is T2, GABA-A receptor; alpha-3/beta-3/gamma-2 (Homo sapiens, UniProt P18507+P28472+P34903).
T2 sequence (P18507 whole entry): T1 sequence (P18507 whole entry)
T2 sequence (P28472 whole entry): T1 sequence (P28472 whole entry)
T2 sequence (P34903 whole entry): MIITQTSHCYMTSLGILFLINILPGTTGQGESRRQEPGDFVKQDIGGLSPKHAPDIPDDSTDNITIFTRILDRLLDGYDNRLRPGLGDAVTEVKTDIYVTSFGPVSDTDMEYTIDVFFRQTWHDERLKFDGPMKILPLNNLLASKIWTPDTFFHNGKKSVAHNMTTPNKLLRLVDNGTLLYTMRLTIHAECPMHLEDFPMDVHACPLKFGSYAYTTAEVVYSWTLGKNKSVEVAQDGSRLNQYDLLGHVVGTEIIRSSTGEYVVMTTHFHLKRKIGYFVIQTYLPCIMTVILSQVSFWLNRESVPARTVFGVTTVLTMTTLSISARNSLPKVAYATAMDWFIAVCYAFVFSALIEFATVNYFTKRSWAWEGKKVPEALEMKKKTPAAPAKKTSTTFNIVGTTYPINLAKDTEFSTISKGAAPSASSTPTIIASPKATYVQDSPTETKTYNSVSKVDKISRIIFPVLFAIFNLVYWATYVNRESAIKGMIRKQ
The experiment is described as follows: Binding affinity by displacement of [3H]Ro-151788 from recombinant human gamma-aminobutyric-acid A receptor alpha3,beta3,gamma2 stably expressed in L cells. The experiment is classed as cell-based. The essentials:
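Competition binding against [3H]Ro15-1788 on cloned human α1/α2/α3/α5 β3γ2S receptors stably expressed in L(tk-) cells. Six to eight test concentrations spaced in half-log steps. Ki given as mean (SEM), n = 3-5, reported to two significant figures.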

Usually Ki stands for a measure of affinity in units of concentration, obtained from inhibition or displacement. `COc1ccc(-c2cc(-c3nc(C)cs3)c(=O)n(C)c2-c2ccnnc2)cc1`: the percent modulation of GABA EC20 response in experiment [1] is 7%; in experiment [2] it was 33%; in experiment [4] it was 34%. The figures for the Ki in experiment [3] and in experiment [5] were 17 nM and 4.1 nM, respectively.
In the case of `COc1ccc(-c2cc(-c3nc(C)cs3)c(=O)n(C)c2-c2ccncc2)cc1`, the percent modulation of GABA EC20 response was determined as 7% in experiment [1], 80% in experiment [2] and 43% in experiment [4]. Further, the Ki in experiment [3] came out at 17 nM; in experiment [5] it was 3.4 nM.
